Assay results from different studies.
Protocols differ between the studies behind these lines.
Read-out: cell growth or viability

With COc1ccc2c(Cc3ccccc3F)c3[n+](cc2c1OC)CCc1cc2c(cc1-3)OCO2 the IC50 was 19.9 µM (L929; CCK-8; 24 h).
The viability of O=S(=O)(NNc1nnc(Cl)c2ccccc12)c1ccc(F)cc1 is reported as 4.75% (Vero; MTT; 500 µg/mL).
The viability of CC(C)=CCc1c(O)c(CC=C(C)C)c2occ(-c3ccc(O)cc3)c(=O)c2c1O is reported as 91.4% (RAW264.7; MTT; 100 µg/mL; 24 h).
For Cn1cnc2c1c(=O)n(CC(=O)Nc1c(Cl)cccc1Cl)c(=O)n2C, the viability was 70.7% (Vero; MTT; 250 µg/mL).
For C=C1[C@@H]2[C@H]3OC(=O)C(=C)[C@@H]3CCC(=C)[C@@H]2C[C@@H]1OC(C)=O, the CC50 was 6.9 µM (CHO-K1; MTT; 72 h).
For COC(=O)c1[nH]c(C(=O)OC)c(-c2c[nH]c3ccc(Cl)cc23)c1-c1c[nH]c2ccc(Cl)cc12, the CC50 was > 10 µM (RAW264.7; resazurin; 72 h).
With CCNc1nc(Nc2ccc(F)c(Cl)c2)c2ccccc2n1 the viability was 6.91% (Vero; MTT; 500 µg/mL).
With C=C1CC[C@H]2C(C)=CC[C@H]3C(=C)C(=O)O[C@@H]3[C@@H]12 the CC50 was 7.3 µM (CHO-K1; MTT; 72 h).
With O=C1CCN(C(=O)Nc2ccc(F)c(Cl)c2)CN1Cc1ccc(F)cc1F the CC50 was > 50 µM (AML12HBV10; MTT; 48 h).
